Results reported in the EternaBench riboswitch data.

Tested on: MS2 coat protein
Experiment: apparent Kd, MS2 coat protein; higher = weaker binding; RNA-MaP array; FMN 200 µM where present
In short: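 SNAP-549-labelled MS2 coat protein, doubled from 0.7 or 1.5 nM to 3 µM, was titrated over designs transcribed by stalled E. coli RNA polymerase on Illumina sequencing-chip clusters. Titrations were run without and then with constant ligand in 100 mM Tris-HCl pH 7.5, 80 mM KCl, 4 mM MgCl2, BSA, DTT, yeast tRNA and Tween-20. The apparent Kd is the median of filtered per-cluster fits to green signal normalised to red-channel RNA signal and control-cluster median Fmax.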

[1] = designed as: ON switch for flavin mononucleotide, no ligand
[2] = ligand present: flavin mononucleotide, designed as: ON switch for flavin mononucleotide
[3] = designed as: OFF switch for flavin mononucleotide, no ligand
[4] = ligand present: flavin mononucleotide, designed as: OFF switch for flavin mononucleotide

Row | Sequence | apparent Kd [1] [nM] | apparent Kd [2] [nM] | apparent Kd [3] [nM] | apparent Kd [4] [nM]
1 | AAAACAUGAGGAUCACCCAUGUAUAGAUCGGUUAAUAGAAGUGAGGAUAUGCUUAAAAUAAGGUAGCAGAAGGCACUGGGUACA | 23.9 | 25.1 |  | 
2 | AAACCGCUAGGAUAUACGAAAUAAAACUCUGUACUUGAGGUACAUGAGGAUCACCCAUGUAGAAGGAGCUCGGA |  |  | 119 | 229
3 | UAUUCUUACGAAGGAUAUGGUUACAUGAGGAUCACCCAUGUAUGUAUAUUGAUCUAGUUUUUUAACCAGAAGGUCGUGAGUAUA |  |  | 40.4 | 54.2
4 | UGUCCAUAGCAGAAGGACAUGAAUAAACGUGAAAACAUGAGGAUCACCCAUGUAGGAUAUGCUAUGGACUAAGAGCGAAAGCUC |  |  | 34.7 | 494
5 | AAGAAGUCAGGAUAUGCAUGGCGGGACUUGCGUCGUGGCGUGCAGAAGGGACAUGAGGAUCACCCAUGUAAAGU |  |  | 49 | 45.4
6 | UGUUUUGAAGUAGGAUAUCAACACACAUGAGGAUCACCCAUGUUAGAUGUGGAUGUUGUAUGUUAUGAGAAGGACUUCGAUUCG |  |  | 25.6 | 95.4
7 | AAUACAUGAGGAUCACCCAUGUAAAGUUCAAACAAUAUGAGUGAGGAUAUACUGAGUUAGUUAUGGUAGAAGGCACUGGGUACA | 23.1 | 21.8 |  | 
8 | GACUGCUGAGGAUAUACAUGAGGAUCACCCAUGUGCUUCAGUAUCGAAAGAUACAUUGGUAGAAGGUGGUAGUC |  |  | 13.4 | 21.4
9 | GCUAUCGGGUGAGGAUAUAUGGUUGUGAUUAAAAUAGAAGGCAUCUCAGAAGACAUGAGGAUCACCCAUGUAGUUAAGAUGGCA | 63.4 | 46.8 |  | 
10 | GGAUAGGACAGAGGAUAUACGUGCUAGAGAUACUAGCAAAAUUUCCUCACAUGAGGAUCACCCAUGUAGAAGGCUGUCCUAGCG |  |  | 15.7 | 376
11 | UAUGUACGAGGAUAUACAUAGAUACAGAUACAUGUAGACGUACAUGAGGAUCACCCAUGUAGAAGGCGUAUAUA |  |  | 101 | 122
12 | CAAAAGUAUAACAAUUUCAAGGCACAGGAUAUGAGUGUGCACAUGAGGAUCACCCAUGUUAUAACUUAGAAGGGUGACCAUUGC | 427 | 368 |  | 
13 | UGGUACUAGGGAGGAUAUGGGAAGAUACAUGAGGAUCACCCAUGUUUAAGAAUGCCGAGAGGCAACUAGAAGGCCCUAGUACCG | 475 | 21.9 |  | 
14 | CGAUAUAUGAAGGGCGAAAGCCCACAUGAGGAUCACCCAUGUAGAAGGCGGGCCGCAACGCGGCCCGAGGAUAUAUAGUAUACA |  |  | 8.05 | 8.84
15 | AUUUUUUGUCAUGUACAUGAUGAACAUGAGGAUCACCCAUGUAGAAGGAAUUUUUUUAAGUUUAGUUAGGAUAUACAUAUAUUU |  |  | 16.6 | 10.8
16 | UUGAUAAGGAGAGGAUAUGGACAUGAGGAUCACCCAUGUACAUGGGAAUAUUUACUGAAUUUUUACUAGAAGGCUUACAUAUUU |  |  | 15.8 | 12.4
17 | CAUAUAGUAGUGAGGAUAUGCGAAUAUAUAAUUAAGUAGAAGGCACAUGAGGAUCACCCAUGUAUAUUGUAAAG |  |  | 20.6 | 20.6
18 | GUUGUGUGAGGAUAUGCCUGGCCGUGUGGCCGGAUUGGGUGGCAGAAGGUACAUGAGGAUCACCCAUGUACGGG |  |  | 90.6 | 70
19 | AGUCCACAUGAGGAUCACCCAUGUCUGGAGAAGACAGGAUAUAAGGAAAAAAAAAAAAACUUAGAAGGGUCAAAAA | 128 | 69.7 |  | 
20 | GCCGCGUUUCGCGCCUACAUGAGGAUCACCCAUGUUUGUGGGCAGGAUAUCGUCCGCUCUGCGGGCGAGAAGGGCUGUUGUGGU | 57.7 | 50 |  | 
21 | GUCUCACAUGAGGAUCACCCAUGUGAGGAUAUGGAUUCGCUGGCCGUAGCCAGUGGAUCCAGAAGGCGCAUGAU |  |  | 20.5 | 22
22 | AAUAACAGAGGAUAUACUAUUUUAUGUGUUUGUUAUUUUAAACAUGAGGAUCACCCAUGUAGAAGGCUGAUUAA |  |  | 42 | 44.6
23 | GUGAUCGACAUGAGGAUCACCCAUGUGGAUUCGUUGAGCGGCAGAAGGCGAUGUAGAAAAGAACUCGAGGAUAUGCACGUGUCA | 7.22 | 6.76 |  | 
24 | UGUCGGAGCAGAGGAUAUUACAUGAGGAUCACCCAUGUAUGAGCCAAUAGCUGGAAACAGCAAUGUAAGAAGGCUGCUCCGACA |  |  | 19.1 | 206

Row | Sequence | apparent Kd [1] [nM] | apparent Kd [2] [nM] | apparent Kd [3] [nM] | apparent Kd [4] [nM]
25 | GGUCGUCAAGUCAGGAUAUCGUUUAGUCGAUGUAACGAGAAGGGACAUGAGGAUCACCCAUGUCGUCUCAUCAG |  |  | 18.9 | 24.8
26 | GCUGCAUAGGCAGGAUAUGCAAAAGCAGAUGCAAAGCAUCUGCAAGAAACAUGAGGAUCACCCAUGUAGAAGGGCCUGUGCAGU |  |  | 21.4 | 20.2
27 | CUGCUCCGUGUAGGAUAUCCCGGCAACCAAUCGGGAGAAGGACAUGAGGAUCACCCAUGUAUGUUAUUAUCACGUGAAGCGUCC |  |  | 23.1 | 30.1
28 | UUAAACGCAGGAUAUACAUUUUUUUUAUUAUCCUCAUAAAUACAUGAGGAUCACCCAUGUAGAAGGGCGAAAUU |  |  | 239 | 210
29 | CGCUACUACCAGAAGGACAUGAGGAUCACCCAUGUAGGAUAUGGGUUACACGUUCCUGUGUAUUGUUACUACGCUACGUAUGCG | 168 | 11.9 |  | 
30 | GUAUCGUAUGUGAGGAUAUAUUUGUCCUUGGAUUUGUAGAAGGCACAUGAGGAUCACCCAUGUCCUAGUGGUCC |  |  | 35.1 | 34.9
31 | CCCUCAACAUGAGGAUCACCCAUGUAGGAUAUCGCUAUUGUAAUCAUGAAACAUGAUUACAAUAGCGAGAAGGACAUAUGUCCC |  |  | 13.8 | 15.3
32 | CUGCCUUAUGAGAAGGCGAUCAUGAAACAUGAUCGAGGAUAUCAUGUAAACAUGAGGAUCACCCAUGUAUGGGUAUUAUGGUAG | 529 | 74.5 |  | 
33 | UUUACAUGAGGAUCACCCAUGUAUAGAACGGUUAAUUAAAGUGAGGAUAUACAUAAUUUUAUAUUGUAGAAGGCACUGGGUACA | 14.3 | 17.5 |  | 
34 | UGUAUUAUCGGAGGAUAUCGAUAUCAAACAUGAGGAUCACCCAUGUUGAGGAUCACCCAUGUCCACGAGAAGGCCGGCGUACUC | 25.7 | 26.4 |  | 
35 | GCGGUACAUGAGGAUCACCCAUGUCAGGAUAUCCGCUGUUUGUCGUUUGGCGGGCGGUGGAGAAGGGACCUCGC |  |  | 90 | 93
36 | CACAAGAAAGUCGAAGGUUGAAGUAGAAGGUCUAUAACAUGACAUGAGGAUCACCCAUGUGCCAAGAAGGAUAUGCUUUAAUCG |  |  | 7.97 | 6.53
37 | UUGUUGUAUGUAGGAUAUGCGUGUUAUUAUUAUGCAGAAGGACAUGAGGAUCACCCAUGUAUAUUAUUAUUAUAUGUUAUAUAU |  |  | 25 | 23.9
38 | UUUUAAUAAAAGAAGGAGCACUACAUGAGGAUCACCCAUGUGUUAGUAGUUAGGAUAUUUAAUAACAUGAGGAUCACCCAUGUA | 194 | 87 |  | 
39 | UCAUUUUCCACAGGAUAUAUUCAUAUACAGUUGUUUGGCUCUUACAUGUUAGUAGAAGGGUGCAACAUGAGGAUCACCCAUGUA | 362 | 186 |  | 
40 | CAUGUUAUACAGGAUAUCCGUAUGUAAUUCGUCGGAGAAGGGUAUACAUGAGGAUCACCCAUGUAUUCCUAGCU |  |  | 16.1 | 20.8
41 | GGAAUGAGGCAGGAUAUGGGAGGGAGGACCGGACCAGAAGGGUUGACAUGAGGAUCACCCAUGUAGAGAUCCUC |  |  | 1060 | 724
42 | GUCAGCUCGUGAGGAUAUACAACACUGCUUCGGCAGCGUAUUAAGAUCACAUGAGGAUCACCCAUGUAGAAGGCACGAGCUGAU |  |  | 11.7 | 206
43 | GGUUGUCAUCGUCGUCCUUUCGGUACAUGAGGAUCACCCAUGUAGGAUAUGCUGCAUUCGAUGUGGCAGAAGGGCGUGUGUGUU |  |  | 16.7 | 18.4
44 | CUAUAUAAUACCUCAUGUACAUGAGGAUCACCCAUGUUAACUUAGGAUAUAUUUAUAUUAAUAGAGUAGAAGGAAGUACUAUUG |  |  | 27.4 | 21.2
45 | AUUUGACACGUAGGAUAUCGCUCAAAUUUAACACGAGAAGGACGAACAUGAGGAUCACCCAUGUAACAUGGAGUAGUUUAUUUG |  |  | 76.6 | 111
46 | CGGGCACAUGAGGAUCACCCAUGUCAGGAUAUCGGCCGGCGGCCGCCGGGCCGCCGGCCGAGAAGGGACGCCCG |  |  | 16.4 | 18.7
47 | GGUCGUCAAGUCAGGAUAUCGUUUAGUCGGUGUAACGAGAAGGGACAUGAGGAUCACCCAUGUCGUCUCAUCAG |  |  | 18.8 | 25.8
48 | UCAAAGAGAUCGAAUGGGAGGCGUAAGGAUAUGCACAUGAGGAUCACCCAUGUCUACGAAAGUAGGCAGAAGGUACGCGGGAUU | 315 | 34.2 |  | 
